“And” between values parts separate entries of the source, which are not always exact repeats. Equal values may be shown once.
Tests used:
Format in all cases: toxicity, cell-based
U2OS = assay: Multiplex assay against U2OS; conditions: human, number of replicates 2
Summary of the method: (§1)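 Values for tubulin, mitochondrial-mass and membrane-permeability phenotypes are per cents of cells with healthy nuclei. These cells were identified by CellPathfinder machine-learning gating of live cells that had been stained at seeding with Hoechst33342, BioTracker Green Microtubule Cytoskeleton Dye, MitoTracker Red and Annexin V Alexa Fluor 680 and imaged on a CQ1 microscope at 37°C and 5% CO2 after compound addition. The gating first set Hoechst high-intensity objects apart from normal cells, then split normal cells into healthy, pyknosed or fragmented nuclei, and pyknosed cells into mitotic or apoptotic.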

HEK-293T = assay: Multiplex assay against HEK293T; conditions: human, number of replicates 2; summary of the method: as §1
Fibroblast = assay: Multiplex assay against human fibroblast; conditions: number of replicates 2; summary of the method: as §1
[1] = 12 h, 1 µM, compound concentration 1 uM
[2] = 12 h, 10 µM, compound concentration 10 uM
[3] = 24 h, 1 µM, compound concentration 1 uM
[4] = 24 h, 10 µM, compound concentration 10 uM
[5] = 48 h, 1 µM, compound concentration 1 uM
[6] = 48 h, 10 µM, compound concentration 10 uM

## O=C1Nc2ccc(C(=O)c3ccco3)cc2C1=Cc1cc(Cl)c(O)c(Cl)c1 [GW406108X]
U2OS; [1]
  Population Apoptotic (%): 25% and 65%
  Population Fragmented Nuclei (%): 11% and 2%
  Population Healthy Nuclei (%): 76% and 87%
  Population Hoechst High Intensity Objects (%): 0%
  Population Membrane Permeable-Phenotype (%): 3% and 0%
  Population Mitochondria Different-Phenotype (%): 0%
  Population Mitotic Cells (%): 75% and 34%
  Population Normal (%): 100%
  Population Pyknosed Nuclei (%): 11% and 9%
  Population Tubulin-Different-Phenotype (%): 76% and 82%
U2OS; [2]
  Population Apoptotic (%): 83% and 47%
  Population Fragmented Nuclei (%): 12% and 4%
  Population Healthy Nuclei (%): 69% and 85%
  Population Hoechst High Intensity Objects (%): 0%
  Population Membrane Permeable-Phenotype (%): 0% and 1%
  Population Mitochondria Different-Phenotype (%): 0%
  Population Normal (%): 100%
  Population Pyknosed Nuclei (%): 18% and 10%
  Population Tubulin-Different-Phenotype (%): 52% and 87%
U2OS; [3]
  Population Apoptotic (%): 40% and 64%
  Population Fragmented Nuclei (%): 4% and 2%
  Population Healthy Nuclei (%): 85% and 88%
  Population Hoechst High Intensity Objects (%): 0%
  Population Membrane Permeable-Phenotype (%): 10% and 1%
  Population Mitochondria Different-Phenotype (%): 2% and 0%
  Population Mitotic Cells (%): 60% and 35%
  Population Normal (%): 100%
  Population Pyknosed Nuclei (%): 10% and 8%
  Population Tubulin-Different-Phenotype (%): 75% and 79%
U2OS; [4]
  Population Apoptotic (%): 87% and 43%
  Population Fragmented Nuclei (%): 8% and 5%
  Population Healthy Nuclei (%): 73% and 82%
  Population Hoechst High Intensity Objects (%): 0%
  Population Membrane Permeable-Phenotype (%): 0% and 1%
  Population Mitochondria Different-Phenotype (%): 0%
  Population Normal (%): 100%
  Population Pyknosed Nuclei (%): 17% and 12%
  Population Tubulin-Different-Phenotype (%): 51% and 90%
U2OS; [5]
  Population Apoptotic (%): 33% and 48%
  Population Fragmented Nuclei (%): 6% and 1%
  Population Healthy Nuclei (%): 79% and 89%
  Population Hoechst High Intensity Objects (%): 0%
  Population Membrane Permeable-Phenotype (%): 2% and 1%
  Population Mitochondria Different-Phenotype (%): 2% and 0%
  Population Mitotic Cells (%): 66% and 51%
  Population Normal (%): 100% and 99%
  Population Pyknosed Nuclei (%): 13% and 8%
  Population Tubulin-Different-Phenotype (%): 85% and 83%
U2OS; [6]
  Population Apoptotic (%): 90% and 51%
  Population Fragmented Nuclei (%): 1% and 6%
  Population Healthy Nuclei (%): 79% and 83%
  Population Hoechst High Intensity Objects (%): 0%
  Population Membrane Permeable-Phenotype (%): 2%
  Population Mitochondria Different-Phenotype (%): 2% and 1%
  Population Normal (%): 100%
  Population Pyknosed Nuclei (%): 18% and 10%
  Population Tubulin-Different-Phenotype (%): 66% and 90%
HEK-293T; [1]
  Population Apoptotic (%): 52% and 54%
  Population Fragmented Nuclei (%): 4% and 3%
  Population Healthy Nuclei (%): 83% and 81%
  Population Hoechst High Intensity Objects (%): 9%
  Population Membrane Permeable-Phenotype (%): 2% and 1%
  Population Mitochondria Different-Phenotype (%): 18% and 17%
  Population Mitotic Cells (%): 47% and 45%
  Population Normal (%): 90%
  Population Pyknosed Nuclei (%): 11% and 14%
  Population Tubulin-Different-Phenotype (%): 49% and 42%
  Total Cell Count: 695 and 619
HEK-293T; [2]
  Population Apoptotic (%): 53% and 61%
  Population Fragmented Nuclei (%): 4% and 3%
  Population Healthy Nuclei (%): 82% and 85%
  Population Hoechst High Intensity Objects (%): 7% and 9%
  Population Membrane Permeable-Phenotype (%): 2% and 1%
  Population Mitochondria Different-Phenotype (%): 19%
  Population Mitotic Cells (%): 46% and 38%
  Population Normal (%): 92% and 90%
  Population Pyknosed Nuclei (%): 13% and 10%
  Population Tubulin-Different-Phenotype (%): 67%
  Total Cell Count: 686 and 661
HEK-293T; [3]
  Population Apoptotic (%): 55% and 53%
  Population Fragmented Nuclei (%): 7%
  Population Healthy Nuclei (%): 85% and 82%
  Population Hoechst High Intensity Objects (%): 9%
  Population Membrane Permeable-Phenotype (%): 2% and 1%
  Population Mitochondria Different-Phenotype (%): 4% and 5%
  Population Mitotic Cells (%): 44% and 46%
  Population Normal (%): 90%
  Population Pyknosed Nuclei (%): 7% and 9%
  Population Tubulin-Different-Phenotype (%): 26% and 25%
  Total Cell Count: 1089 and 967
HEK-293T; [4]
  Population Apoptotic (%): 46% and 59%
  Population Fragmented Nuclei (%): 7% and 6%
  Population Healthy Nuclei (%): 85% and 81%
  Population Hoechst High Intensity Objects (%): 11% and 13%
  Population Membrane Permeable-Phenotype (%): 3% and 2%
  Population Mitochondria Different-Phenotype (%): 10% and 15%
  Population Mitotic Cells (%): 53% and 40%
  Population Normal (%): 88% and 86%
  Population Pyknosed Nuclei (%): 7% and 11%
  Population Tubulin-Different-Phenotype (%): 53%
  Total Cell Count: 904 and 698
HEK-293T; [5]
  Population Apoptotic (%): 9% and 25%
  Population Fragmented Nuclei (%): 15% and 13%
  Population Healthy Nuclei (%): 81% and 82%
  Population Hoechst High Intensity Objects (%): 10% and 11%
  Population Membrane Permeable-Phenotype (%): 5% and 2%
  Population Mitochondria Different-Phenotype (%): 0%
  Population Mitotic Cells (%): 90% and 74%
  Population Normal (%): 89% and 88%
  Population Pyknosed Nuclei (%): 2% and 3%
  Population Tubulin-Different-Phenotype (%): 13% and 12%
  Total Cell Count: 2778 and 2175
HEK-293T; [6]
  Population Apoptotic (%): 34% and 50%
  Population Fragmented Nuclei (%): 18% and 14%
  Population Healthy Nuclei (%): 78% and 80%
  Population Hoechst High Intensity Objects (%): 15% and 20%
  Population Membrane Permeable-Phenotype (%): 4% and 1%
  Population Mitochondria Different-Phenotype (%): 1% and 3%
  Population Mitotic Cells (%): 65% and 50%
  Population Normal (%): 84% and 79%
  Population Pyknosed Nuclei (%): 3% and 5%
  Population Tubulin-Different-Phenotype (%): 22% and 30%
  Total Cell Count: 1684 and 1056
Fibroblast; [1]
  Population Apoptotic (%): 28% and 31%
  Population Fragmented Nuclei (%): 8% and 6%
  Population Healthy Nuclei (%): 65% and 68%
  Population Hoechst High Intensity Objects (%): 0%
  Population Membrane Permeable-Phenotype (%): 6%
  Population Mitochondria Different-Phenotype (%): 1%
  Population Mitotic Cells (%): 71% and 68%
  Population Normal (%): 99% and 100%
  Population Pyknosed Nuclei (%): 25% and 24%
  Population Tubulin-Different-Phenotype (%): 16% and 8%
  Total Cell Count: 224 and 230
Fibroblast; [2]
  Population Apoptotic (%): 44% and 41%
  Population Fragmented Nuclei (%): 8% and 11%
  Population Healthy Nuclei (%): 69% and 67%
  Population Hoechst High Intensity Objects (%): 0% and 2%
  Population Membrane Permeable-Phenotype (%): 6% and 5%
  Population Mitochondria Different-Phenotype (%): 0% and 2%
  Population Mitotic Cells (%): 55% and 58%
  Population Normal (%): 100% and 97%
  Population Pyknosed Nuclei (%): 21% and 20%
  Population Tubulin-Different-Phenotype (%): 18% and 14%
  Total Cell Count: 178 and 206
Fibroblast; [3]
  Population Apoptotic (%): 46% and 45%
  Population Fragmented Nuclei (%): 8% and 9%
  Population Healthy Nuclei (%): 72%
  Population Hoechst High Intensity Objects (%): 0%
  Population Membrane Permeable-Phenotype (%): 5% and 4%
  Population Mitochondria Different-Phenotype (%): 0% and 1%
  Population Mitotic Cells (%): 53% and 55%
  Population Normal (%): 100%
  Population Pyknosed Nuclei (%): 18% and 17%
  Population Tubulin-Different-Phenotype (%): 15% and 10%
  Total Cell Count: 248 and 224
Fibroblast; [4]
  Population Apoptotic (%): 58% and 43%
  Population Fragmented Nuclei (%): 7% and 17%
  Population Healthy Nuclei (%): 71% and 54%
  Population Hoechst High Intensity Objects (%): 0% and 1%
  Population Membrane Permeable-Phenotype (%): 9% and 10%
  Population Mitochondria Different-Phenotype (%): 1%
  Population Mitotic Cells (%): 41% and 56%
  Population Normal (%): 100% and 98%
  Population Pyknosed Nuclei (%): 21% and 28%
  Population Tubulin-Different-Phenotype (%): 27% and 23%
  Total Cell Count: 169 and 205
Fibroblast; [5]
  Population Apoptotic (%): 70% and 55%
  Population Fragmented Nuclei (%): 10% and 9%
  Population Healthy Nuclei (%): 76% and 77%
  Population Hoechst High Intensity Objects (%): 0%
  Population Membrane Permeable-Phenotype (%): 9% and 3%
  Population Mitochondria Different-Phenotype (%): 0%
  Population Mitotic Cells (%): 29% and 44%
  Population Normal (%): 100%
  Population Pyknosed Nuclei (%): 12%
  Population Tubulin-Different-Phenotype (%): 15% and 5%
  Total Cell Count: 242 and 224
Fibroblast; [6]
  Population Apoptotic (%): 61% and 68%
  Population Fragmented Nuclei (%): 11% and 16%
  Population Healthy Nuclei (%): 66% and 56%
  Population Hoechst High Intensity Objects (%): 0% and 1%
  Population Membrane Permeable-Phenotype (%): 12% and 10%
  Population Mitochondria Different-Phenotype (%): 0% and 1%
  Population Mitotic Cells (%): 38% and 31%
  Population Normal (%): 100% and 98%
  Population Pyknosed Nuclei (%): 22% and 26%
  Population Tubulin-Different-Phenotype (%): 36% and 31%
  Total Cell Count: 163 and 205

Source: ChEMBL document CHEMBL5303300, “EUbOPEN Chemogenomics Library - Multiplex” (2023)
